According to ChEMBL document CHEMBL4028901, “Novel Antitubercular 6-Dialkylaminopyrimidine Carboxamides from Phenotypic Whole-Cell High Throughput Screening of a SoftFocus Library: Structure-Activity Relationship and Target Identification Studies” (J Med Chem, 2017):
Values after ≈ are worked out from the molar mass of the structure shown.

Key:
[1] = test system: Mycobacterium tuberculosis; assay: Antibacterial activity against Mycobacterium tuberculosis H37RvMA grown in 7H9/ADC medium measured 7 to 14 days post inoculation by broth microdilution method; format: functional
Vero = assay: Cytotoxicity against African green monkey Vero cells assessed as reduction in cell viability by MTT assay; format: cell-based; settings: Chlorocebus sabaeus
Summary of the method: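 MTT assay in Vero cells, samples in triplicate on one occasion. Stocks at 20 mg/mL in DMSO, diluted in complete medium as 10-fold serial dilutions over 6 concentrations. Emetine used as reference. IC50 derived by non-linear dose-response curve fitting.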

[2] = Kinetic solubility of the compound in pH 7.4 solution at 10 to 220 uM after 2 hrs by shake flask method; format: physicochemical; settings: for Kinetic_solubility: buffer, pH 7.4, 2 h, 220 µM; for solubility kinetic at 2 h: pH 7.4 solution, pH 7.4, read-out: Kinetic_solubility
[3] = test system: Mycobacterium tuberculosis; assay: Antibacterial activity against Mycobacterium tuberculosis H37RvMA grown in GAST/Fe medium measured 7 to 14 days post inoculation by broth microdilution method; format: functional
Summary of the method: (§1)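 H37RvMa grown to OD600 0.6–0.7, diluted 1:100 in GAST/Fe. Compounds two-fold serially diluted from a top concentration of 640 μM, in duplicate. Incubated at 37 °C with humidification.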

[4] = test system: Mycobacterium tuberculosis; assay: Antibacterial activity against wild type Mycobacterium tuberculosis H37Rv grown in GAST/Fe medium measured on day 14 post inoculation by broth microdilution method; format: functional; settings: 336 h; summary of the method: as §1

Row | Structure (SMILES) | MIC99 [1] | IC50 (Vero) | Kinetic_solubility [2] | MIC99 [3] | MIC99 [4] | solubility kinetic at 2 h [2]
1 | CN1CCN(c2ccc(NC(=O)c3cc(N(C)Cc4ccc(F)cc4)ncn3)cn2)CC1 | > 50 µM | 126 µM | 150 µM | 19 µM (≈ 8.27 µg/mL) | – | –
2 | O=C(Nc1ccccc1)c1cc(OCc2ccccc2)ncn1 | > 160 µM | – | – | – | – | –
3 | O=C(Nc1ccccc1)c1cc(N2CCc3ccccc3C2)ncn1 | > 160 µM | – | < 5 µM | > 160 µM | – | –
4 | O=C(Nc1ccccc1)c1cc(NCc2ccccc2)ncn1 | > 160 µM | – | < 5 µM | – | – | –
5 | COCCOc1ccc(NC(=O)c2cc(N(C)Cc3ccc(F)cc3)ncn2)cc1 | 2.3 µM (≈ 0.944 µg/mL) | 244 µM | < 5 µM | 1.56 µM (≈ 0.64 µg/mL) | – | –
6 | CN(Cc1ccc(F)cc1)c1cc(C(=O)Nc2ccccc2)ncn1 | 6.25 µM (≈ 2.1 µg/mL) | 297 µM | < 5 µM | 1.56 µM (≈ 0.525 µg/mL) | 10 µM (≈ 3.36 µg/mL) | –
7 | CN(Cc1cccc(Cl)c1)c1cc(C(=O)Nc2ccccc2)ncn1 | 20 µM (≈ 7.06 µg/mL) | – | < 5 µM | 10 µM (≈ 3.53 µg/mL) | – | –
8 | CN(Cc1ccccc1)c1cc(C(=O)N(C)c2ccccc2)ncn1 | > 160 µM | – | – | – | – | –
9 | CN(Cc1ccc(F)cc1)c1cc(-c2nnc(-c3ccccc3)[nH]2)ncn1 | > 50 µM | 277 µM | < 5 µM | 25 µM (≈ 9.01 µg/mL) | – | –
10 | CN(C)CCOc1ccc(NC(=O)c2cc(N(C)Cc3ccc(F)cc3)ncn2)cc1 | 25 µM (≈ 10.6 µg/mL) | – | 155 µM | 12.5 µM (≈ 5.29 µg/mL) | – | –
11 | CN(Cc1ccccn1)c1cc(C(=O)Nc2ccccc2)ncn1 | > 160 µM | – | – | – | – | –
12 | COc1ccc(NC(=O)c2cc(N(C)Cc3cccc(F)c3)ncn2)cc1 | 37 µM (≈ 13.6 µg/mL) | 272 µM | – | 5 µM (≈ 1.83 µg/mL) | 2.5 to 5 µM (≈ 0.916 to 1.83 µg/mL) | –
13 | CCN(Cc1ccc(Cl)cc1)c1cc(C(=O)Nc2ccccc2)ncn1 | > 50 µM | 272 µM | 5 µM | 40 µM (≈ 14.7 µg/mL) | – | –
14 | CN(CCc1ccccc1)c1cc(C(=O)Nc2ccccc2)ncn1 | 80 µM (≈ 26.6 µg/mL) | – | < 5 µM | – | – | –
15 | C[C@H]1COc2c(N3CCN(C)CC3)c(F)cc3c(=O)c(C(=O)O)cn1c23 [LEVOFLOXACIN] | – | – | – | – | 0.64 µM (≈ 0.231 µg/mL) | –
16 | CN(Cc1ccc(F)cc1)c1nc(C(=O)Nc2ccccc2)cs1 | > 50 µM | 279 µM | – | > 50 µM | – | < 5 µM
17 | CN(CC1CCCCC1)c1cc(C(=O)Nc2ccccc2)ncn1 | > 50 µM | 178 µM | – | 40 µM (≈ 13 µg/mL) | – | –
18 | Cc1nc(C(=O)Nc2ccccc2)cc(N(C)Cc2ccc(Cl)cc2)n1 | > 160 µM | – | – | > 160 µM | – | –
19 | COc1ccc(NC(=O)c2ccnc(N(C)Cc3ccc(F)cc3)n2)cc1 | > 50 µM | 273 µM | – | > 50 µM | – | < 5 µM
20 | CN(Cc1ccc(F)cc1)c1ccnc(C(=O)Nc2ccccc2)c1 | – | 298 µM | – | 10 µM (≈ 3.35 µg/mL) | – | < 5 µM
21 | CN(Cc1ccc(C#N)cc1)c1cc(C(=O)Nc2ccccc2)ncn1 | > 50 µM | – | – | 20 µM (≈ 6.87 µg/mL) | – | < 5 µM
22 | CN(Cc1ccc(C(F)(F)F)nc1)c1cc(C(=O)Nc2ccc(N3CCOCC3)cn2)ncn1 | 3.13 µM (≈ 1.48 µg/mL) | 211 µM | < 5 µM | 2.3 µM (≈ 1.09 µg/mL) | – | –
23 | Cc1c(C(=O)Nc2ccc(F)cc2)ncnc1N(C)Cc1ccc(F)cc1 | > 50 µM | 271 µM | – | 37 µM (≈ 13.6 µg/mL) | – | < 5 µM

Row | Structure (SMILES) | MIC99 [1] | IC50 (Vero) | Kinetic_solubility [2] | MIC99 [3] | MIC99 [4] | solubility kinetic at 2 h [2]
24 | NNC(=O)c1ccncc1 [ISONIAZID] | – | – | – | – | 0.18 µM (≈ 0.0247 µg/mL) | –
25 | CN(Cc1ccc(F)cc1)c1cc(NC(=O)c2ccccc2)ncn1 | – | – | 5 µM | > 160 µM | – | –
26 | CN(c1ccccc1)c1cc(C(=O)Nc2ccccc2)ncn1 | > 160 µM | – | < 5 µM | – | – | –
27 | CN1CCN(c2cccc(NC(=O)c3cc(N(C)Cc4ccc(F)cc4)ncn3)c2)CC1 | 37 µM (≈ 16.1 µg/mL) | 118 µM | 74 µM | 37 µM (≈ 16.1 µg/mL) | – | –
28 | COc1ccc(NC(=O)c2cc(N(C)Cc3ccc(Cl)cc3)nc(NC3CC3)n2)cc1 | > 50 µM | – | 5 µM | > 160 µM | – | –
29 | COc1ccc(NC(=O)c2cc(N(C)Cc3ccc(Cl)cc3)nc(N)n2)cc1 | > 50 µM | – | – | > 160 µM | – | < 5 µM
30 | COc1ccc(NC(=O)c2cc(N(C)Cc3ccc(F)cc3)ncn2)cc1 | 5 µM (≈ 1.83 µg/mL) | 60.5 µM | 62 µM | 2.5 µM (≈ 0.916 µg/mL) | – | –
31 | CN(Cc1ccc(Cl)cc1)c1cc(C(=O)Nc2ccccc2)ncn1 | 5 µM (≈ 1.76 µg/mL) | 207 µM | < 5 µM | 2.3 µM (≈ 0.811 µg/mL) | – | –
32 | CN(Cc1ccc(F)cc1)c1cc(C(Nc2ccc(F)cc2)C(F)(F)F)ncn1 (stereo not given) | 37 µM (≈ 15.1 µg/mL) | 41.7 µM | < 5 µM | 19 µM (≈ 7.76 µg/mL) | – | –
33 | CN(Cc1ccccc1)c1cc(C(=O)Nc2ccccc2)ncn1 | 20 µM (≈ 6.37 µg/mL) | 314 µM | < 5 µM | 10 µM (≈ 3.18 µg/mL) | – | –
34 | CC(C)NC(=O)c1cc(N(C)Cc2ccc(C(F)(F)F)cc2)ncn1 | > 50 µM | 217 µM | 13 µM | > 160 µM | – | –
35 | CN(Cc1ccc(F)cc1)c1cc(C(=O)Nc2ccccc2)cnn1 | > 50 µM | 279 µM | 40 µM | > 50 µM | – | –
36 | CN(Cc1ccc(F)cc1)c1cncc(C(=O)Nc2ccc(F)cc2)n1 | > 50 µM | 282 µM | – | > 50 µM | – | < 5 µM
37 | CN(Cc1ccc(Cl)cc1)c1cc(C(=O)Nc2ccncc2)ncn1 | – | 282 µM | < 5 µM | 10 µM (≈ 3.54 µg/mL) | – | –
38 | CN(Cc1ccc(F)cc1)c1cc(C(=O)Nc2ccc(N3CCOCC3)cc2)ncn1 | 0.78 µM (≈ 0.329 µg/mL) | 237 µM | < 5 µM | 0.6 µM (≈ 0.253 µg/mL) | – | –
39 | O=C(Nc1ccccc1)c1ccc(=O)n(Cc2ccc(F)cc2)c1 | > 50 µM | 310 µM | 170 µM | > 50 µM | – | –
40 | CN(Cc1ccc(C(F)(F)F)cc1)c1cc(C(=O)Nc2ncn(C)n2)ncn1 | 50 µM (≈ 19.6 µg/mL) | 28 µM | 173 µM | 10 µM (≈ 3.91 µg/mL) | – | –
41 | CN(Cc1ccccc1Cl)c1cc(C(=O)Nc2ccccc2)ncn1 | > 160 µM | – | < 5 µM | – | – | –
42 | CN(Cc1ccc(F)cc1)c1cc(C(=O)Nc2ccon2)ncn1 | > 50 µM | – | – | 160 µM (≈ 52.4 µg/mL) | – | –
43 | CN(Cc1ccc(F)cc1)c1cc(C(=O)Nc2ccn(C)n2)ncn1 | > 50 µM | – | 90 µM | 40 µM (≈ 13.6 µg/mL) | – | –
44 | CC(=O)N1CCN(c2ccc(NC(=O)c3cc(N(C)Cc4ccc(C(F)(F)F)nc4)ncn3)cc2)CC1 | 4.7 µM (≈ 2.41 µg/mL) | > 50 µM | – | 2.3 µM (≈ 1.18 µg/mL) | – | < 5 µM
45 | CN1CCN(c2ccc(NC(=O)c3cc(N(C)Cc4ccc(C(F)(F)F)nc4)ncn3)cc2)CC1 | 12.5 µM (≈ 6.07 µg/mL) | 45.2 µM | 165 µM | 12.5 µM (≈ 6.07 µg/mL) | – | –
46 | Cc1csc(NC(=O)c2cc(N(C)Cc3ccc(F)cc3)ncn2)n1 | 37 µM (≈ 13.2 µg/mL) | – | < 5 µM | 5 µM (≈ 1.79 µg/mL) | – | –
